Results pooled from the literature.
Each line is one published result; the experiments were not run side by side.
TYK2 JH2: Non-receptor tyrosine-protein kinase TYK2, JH2 (TYK2, Homo sapiens, UniProt P29597)
TYK2 JH1: Non-receptor tyrosine-protein kinase TYK2, JH1 (TYK2, Homo sapiens, UniProt P29597)
TYK2: Non-receptor tyrosine-protein kinase TYK2 (TYK2, Homo sapiens, UniProt P29597)

Compound | target | effect on | technique | concentration | remaining binding
c1cncc(-c2cccc(Nc3nccc(NC4CCCCC4)n3)c2)c1 | TYK2 JH2 | binding | competition with immobilised ligand | 10 µM | 3.8%
FC(F)(F)Oc1cccc(-c2cnc3ccc(-c4ccncc4)nn23)c1 | TYK2 JH1 | binding | competition with immobilised ligand | 5 µM | 53%
N[C@@H]1CCN(c2nccc(-c3cnn4ncccc34)n2)C1 | TYK2 JH1 | cell-free assay | competition with immobilised ligand | 1 µM | 100%
CN1CCN(c2ccc(Nc3nccc(-c4cccc([N+](=O)[O-])c4)n3)cc2C(F)(F)F)CC1 | TYK2 | binding |  | 10 µM | 0%
COc1cccc(CNC(=O)c2nc3scc(COCc4ccc(C(=O)O)cc4)c3c(=O)[nH]2)c1 | TYK2 JH2 | cell-free assay | competition with immobilised ligand | 1 µM | 79.8%
C[C@@H]1CCN(c2nccc(-c3cnn4ncccc34)n2)C1 | TYK2 | binding |  | 1 µM | 66%
CCN1CCN(Cc2ccc(C(=O)Nc3ccc(C)c(Oc4ccc5c(c4)CC(=O)N5)c3)cc2C(F)(F)F)CC1 | TYK2 JH1 | binding | competition with immobilised ligand | 1 µM | 100%
CC(=O)Nc1c(C(C)=O)c(=O)n(C)c2nc(-c3ccc(Cl)cc3Cl)c(-c3ccc(Cl)cc3)cc12 | TYK2 JH2 | cell-free assay | competition with immobilised ligand | 1 µM | 100%
Cc1cnc(Nc2ccc(C(=O)N3CCC(N4CCCC4)CC3)cc2)nc1-c1cc2ccccc2s1 | TYK2 JH1 | binding | competition with immobilised ligand | 1 µM | 6.7%
CC(=O)c1c(NS(C)(=O)=O)c2cc(-c3ccc(Cl)cc3)c(-c3ccc(Cl)cc3Cl)nc2n(C)c1=O | TYK2 JH2 | cell-free assay | competition with immobilised ligand | 1 µM | 89%
COc1cnc(Nc2cccc(S(N)(=O)=O)c2)nc1N1CCN(c2ccccc2)CC1 | TYK2 JH1 | binding | competition with immobilised ligand | 1 µM | 53%
O=C(NCCCN1CCOCC1)c1ccc(Nc2ncc(Cl)c(-c3ccc(Cl)s3)n2)cc1 | TYK2 JH2 | binding | competition with immobilised ligand | 1 µM | 5.3%
COc1cc(-c2cn(C3CCc4c(F)cccc4N(CC(F)(F)F)C3=O)nn2)ccc1-n1cnc(C)c1 (stereo not shown) | TYK2 JH2 | cell-free assay | competition with immobilised ligand | 1 µM | 100%
CC(C)(C)c1ccc(-c2nc(CBr)nn2-c2cccc(O)c2)cc1 | TYK2 | cell-free assay | competition with immobilised ligand | 10 µM | 62%
O=C(c1ccc(Nc2ncc(Cl)c(-c3cc4ccccc4s3)n2)cc1)N1CCC(N2CCCC2)CC1 | TYK2 JH1 | binding | competition with immobilised ligand | 1 µM | 7.1%
Nc1ncc2c(n1)-c1c([nH]c3ccc(C#CC4CC4)cc13)CCCC2 | TYK2 JH1 | binding | competition with immobilised ligand | 1 µM | 86%
C[C@@H]1CN(c2ccc3ncc(-c4ccc5[nH]nc(C6CC6)c5c4)n3n2)C[C@H](C)O1 | TYK2 | binding | competition with immobilised ligand | 0.5 µM | 100%

Compound | target | effect on | technique | concentration | remaining binding
c1cnn2ncc(-c3ccnc(N4CCC45COC5)n3)c2c1 | TYK2 | binding |  | 1 µM | 66%
O=C(c1ccc(Nc2ncc(Cl)c(-c3ccc(Cl)s3)n2)cc1)N1CCC(N2CCCC2)CC1 | TYK2 JH2 | binding | competition with immobilised ligand | 1 µM | 0.2%
COc1cnc(Nc2cccc(S(N)(=O)=O)c2)nc1N1CCN(c2ccccc2)C(=O)C1 | TYK2 JH2 | binding | competition with immobilised ligand | 1 µM | 13%
O=C(c1ccc(Nc2nccc(-c3cc4ccccc4s3)n2)cc1)N1CCC(N2CCCC2)CC1 | TYK2 JH1 | binding | competition with immobilised ligand | 1 µM | 13%
CCc1ccccc1C(=O)Nc1n[nH]c2c(C)c(F)c(C3C(C#N)=C(C)N(C)C(C)=C3C#N)cc12 | TYK2 JH1 | cell-free assay | competition with immobilised ligand | 1 µM | 100%
O=C(NCCCN1CCOCC1)c1ccc(Nc2nccc(-c3cc4ccccc4s3)n2)cc1 | TYK2 JH1 | binding | competition with immobilised ligand | 1 µM | 11%
CNC(=O)[C@@H]1CC[C@@H](n2c(-c3ccc4cnccc4c3)nc3ccc(C(=O)NCc4cccc(C(N)=O)c4)cc32)C1 | TYK2 JH2 | binding | competition with immobilised ligand | 1 µM | 100%
O=C(NCC1CCOCC1)c1n[nH]cc1NC(=O)c1c(F)cccc1F | TYK2 JH2 | binding | competition with immobilised ligand | 1 µM | 59%
CN(C)c1ncc(F)c(-c2cnn3ncccc23)n1 | TYK2 | binding |  | 1 µM | 70%
Cc1nc(C2CCN(C(=O)c3ccc(OC(F)(F)F)cc3N)CC2)c2ncc(N3CCN(C)CC3)cc2n1 | TYK2 JH2 | cell-free assay | competition with immobilised ligand | 1 µM | 88%
O=C(Nc1c[nH]nc1C(=O)NC1CCNCC1)c1cc(F)cc(F)c1 | TYK2 JH1 | binding | competition with immobilised ligand | 1 µM | 100%
CN(C)c1nccc(-c2cnc3ncccn23)n1 | TYK2 | binding |  | 1 µM | 82%
C[C@H](NC(=O)c1cnc2n1[C@](C)(Cc1ccc(C#N)cc1)C(=O)N2c1cc(Cl)c(F)c(Cl)c1)C(=O)NC1(c2ccccn2)CC1 | TYK2 JH2 | cell-free assay | competition with immobilised ligand | 1 µM | 100%
COc1ccnn2ncc(-c3ccnc(N(C)C)n3)c12 | TYK2 | binding |  | 1 µM | 68%
Cc1c[nH]c2nccc(Oc3c(F)cc(Nc4cc(Cl)nc(N)n4)cc3F)c12 | TYK2 JH2 | cell-free assay | competition with immobilised ligand | 0.1 µM | 89%
COc1ncc2cc3ccccc3nc2c1C#N | TYK2 JH2 | cell-free assay | competition with immobilised ligand | 5 µM | 99%
CN(C)c1nccc(-c2cnn3ncccc23)n1 | TYK2 | binding |  | 1 µM | 100%
